Several values for one entry are separate records, joined by “and”; a condition that tells them apart may be missing. Identical values can stand only once. Like-named read-outs stand apart in the source and are kept apart here. One block for each molecule: values may come before it.
Columns and labels:
[1] = system: patients with CD; conditions: cited from earlier work
[2] = Population pharmacokinetic analysis of upadacitinib IR formulation; format: in vivo, human
Procedure, shortened: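 A population PK model previously built for healthy subjects and RA patients was the starting model. It was fitted to sparse CELEST plasma concentrations: weeks 2–16, validated LC-MS, sampling time relative to last dose recorded. Covariate effects were judged by differences in Cave between covariate groups. Dose was tested as a covariate on model parameters to assess dose proportionality.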

[3] = format: in vivo, human; conditions: for Cmax: human, plasma, oral
Procedure, shortened: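 Patients with Crohn's disease took oral IR tablets at 3, 6, 12 or 24 mg b.i.d. or 24 mg q.d. for a 16-week induction. Sparse plasma samples were taken at weeks 2, 4, 8, 12 and 16, with time from last dose recorded, and assayed by validated LC-MS. Steady-state Cmax and Cmin came from empirical Bayesian individual estimates. Cave = Dose/(CL/F × dosing interval). Values are median (5th–95th percentiles).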

[4] = format: in vivo, human; conditions: healthy subjects, ER formulation study
Procedure, shortened: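 ER absorption parameters were estimated from phase I data in healthy volunteers given the extended-release formulation. They were then incorporated into the exposure–response models to simulate ER q.d. regimens.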

[5] = system: subjects with moderate‐to‐severe active Crohn's disease; test: Regression; format: in vivo, human; conditions: Cave as exposure metric; week 12/16
Procedure, shortened: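 SES-CD came from centrally read ileocolonoscopy at screening and at a randomly assigned week 12 or 16, with the two weeks pooled. End points were endoscopic response 25% and 50% and endoscopic remission, with nonresponder imputation. Regression Emax models related them to individual steady-state Cave over the dosing interval. The study used placebo and 3–24 mg b.i.d. or 24 mg q.d. IR oral dosing.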

[6] = cited from earlier work
[7] = 3 mg b.i.d. IR, steady-state, CD patients, CELEST
[8] = 6 mg b.i.d. IR, steady-state, CD patients, CELEST
[9] = 12 mg b.i.d. IR, steady-state, CD patients, CELEST
[10] = 24 mg b.i.d. IR, steady-state, CD patients, CELEST
[11] = 24 mg q.d. IR, steady-state, CD patients, CELEST

SMILES: O=C(Nc1nc2cccc(-c3ccc(CN4CCS(=O)(=O)CC4)cc3)n2n1)C1CC1 [Filgotinib]
efficacy in CD [1]: has shown efficacy

dose proportionality of exposure ([2]; 3–24 mg b.i.d.): approximately dose‐proportional | higher Cave with renal impairment ([2]; creatinine clearance 50 mL/minute vs 110 mL/minute): 28% | CL/F in subjects with CD relative to healthy subjects ([2]; population PK): comparable | lower clearance in subjects with RA compared with non‐RA subjects ([2]; population PK): 22% and ~ 20% | higher Cave in women compared with men ([2]; population PK covariate): 18% | lower CL/F in women compared with men ([2]; population PK covariate): 15% | lower Vc/F in women compared with men ([2]; population PK covariate): 25% | difference in Cave among different covariate groups ([2]; renal impairment, sex, bodyweight covariates): < 30% | lower Cave in subjects with CD than in subjects with RA ([2]; same dose): ~ 20% | Intersubject variability in CL/F ([2]; subjects with CD): 41% | Intersubject variability in Vc/F ([2]; subjects with CD): 29% | Cave, median (5th to 95th percentiles) [3, 7]: 6.9 (4.6–14.1) ng/mL | Cmin, median (5th to 95th percentiles) [3, 7]: 1.2 (0.4–6.6) ng/mL | Cave, median (5th to 95th percentiles) [3, 8]: 14.9 (7.6–25.2) ng/mL | Cmin, median (5th to 95th percentiles) [3, 8]: 2.6 (0.2–7.5) ng/mL | Cave, median (5th to 95th percentiles) [3, 9]: 26.7 (8.5–49.6) ng/mL | Cmax, median (5th to 95th percentiles) [3, 9]: 80.7 (25.3–124) ng/mL | Cmin, median (5th to 95th percentiles) [3, 9]: 4.9 (0.2–25.2) ng/mL | Cave, median (5th to 95th percentiles) [3, 10]: 55.1 (29.8–91.8) ng/mL | Cmin, median (5th to 95th percentiles) [3, 10]: 7.8 (1.8–20.7) ng/mL | Cave, median (5th to 95th percentiles) [3, 11]: 25.1 (13.6–92.0) ng/mL | Cmin, median (5th to 95th percentiles) [3, 11]: 1.7 (0.3–34.2) ng/mL | Cmax ([3]; 3 mg): 0.0218 µg/mL | Cmax ([3]; 6 mg): 0.0402 µg/mL | Cmax ([3]; 24 mg): 0.161 µg/mL | bioavailability of ER formulation relative to IR formulation [4]: 74% | EC50 for endoscopic remission [5]: 0.027 mg/L | EC50 for endoscopic response 50% [5]: 0.026 mg/L
SMILES: CC[C@@H]1CN(C(=O)NCC(F)(F)F)C[C@@H]1c1cnc2cnc3[nH]ccc3n12 [Upadacitinib]
dose proportionality of plasma exposures ([6]; 3–48 mg IR or 7.5–45 mg ER, ref 21,23 (data on file at AbbVie)): dose‐proportional | functional half‐life ([6]; IR formulation): 3 to 4 h | increase in bioavailability from the ER formulation after a high‐fat meal [6]: ~ 20% | relative bioavailability of ER formulation ([6]; more extensive dataset in subjects with RA): 76% | time to reach maximum plasma concentration ([6]; oral, IR formulation): 1 to 2 h | exposure of ER 15 mg and 30 mg q.d. vs IR 6 mg b.i.d. and 12 mg b.i.d. ([6]; phase I study, healthy subjects): equivalent Cave and similar Cmax and Cmin

SMILES: C[C@@H]1CCN(C(=O)CC#N)C[C@@H]1N(C)c1ncnc2[nH]ccc12 [tofacitinib]
efficacy in patients with CD ([1]; two phase II studies): did not demonstrate efficacy

— article PMC7027977 (Clinical Pharmacology and Therapeutics, 2019)
